In experiment [1] the test system is Nucleic Acid. Put plainly: Binding affinity to F21T human telomeric DNA assessed as change in melting temperature at 1 uM by FRET assay. The experiment is classed as nucleic-acid assay. In a few lines:
(§1)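 FRET melting of dual-labelled probes (FAM/TAMRA): G-quadruplex F21T or hairpin duplex F10T, 0.2 µM, in 10 mM Tris-HCl pH 7.2 with 60 mM KCl, ligand 1 µM. Emission read at 530 nm (excitation 470 nm) every 1 °C from 37 to 99 °C, with a 30 s hold before each reading. ΔTm is taken relative to the annealed probe without ligand.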

Experiment [2] relates to Nucleic Acid. Put plainly: Binding affinity to F10T hairpin duplex DNA assessed as change in melting temperature at 1 uM by FRET assay. It counts as nucleic-acid assay. An outline of the steps: as §1
The nature of experiment [3]: Inhibition of human telomerase in human MCF7 cell free extract by TRAP-LIG assay. An outline of the steps: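 TRAP-LIG: MCF-7 protein extract (500 ng) extends TS primer in TRAP buffer (pH 8.3, 68 mM KCl) with 125 µM dNTPs and ligand, 20 min at 30 °C. Product purified to remove ligand, then PCR-amplified with ACX primer for 35 cycles. Products resolved on 16% PAGE with silver staining; IC50 computed from band optical density.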

For experiment [4], the system named is Nucleic Acid. Put plainly: Binding affinity to oligonucleotide HTG21 by florescence titration assay in presence of K+ solution. It counts as nucleic-acid assay. An outline of the steps: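 Fluorescence titration at 25 °C in 10 mM Tris-HCl pH 7.2 with 100 mM KCl. HTG21 DNA added to ligand up to 0–2 µM final, with at least 10 min equilibration after each addition. Excitation at 343 or 353 nm depending on ligand. Binding constant Kb derived from the titration.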

Experiment [5] has as its system CA46. Briefly: Induction of telomere shortening in human CA46 cells assessed as telomere length at 1.8 uM by telomeric restriction fragment assay. The experiment is classed as functional. An outline of the steps: (§2)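 TRF length: HL60 or CA46 cells treated for 16 days with 0.9 or 1.8 µM ligand or 0.1% DMSO. Genomic DNA digested with HinfI/RsaI, run on 0.8% agarose, transferred to nylon membrane and baked at 120 °C for 20 min. Telomeric smears detected by Southern analysis.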

Experiment [6] concerns HL-60. Briefly: Induction of telomere shortening in human HL60 cells assessed as telomere length at 0.9 uM by telomeric restriction fragment assay. The experiment is classed as functional, cell-based. An outline of the steps: as §2
Experiment [7] deals with HL-60. Briefly: Cytotoxicity against human HL60 cells assessed as decrease in population doubling at 0.9 uM after 12 days. It counts as functional, cell-based.
Experiment [8] relates to HL-60. Put plainly: Induction of telomere shortening in human HL60 cells assessed as telomere length at 1.8 uM by telomeric restriction fragment assay. It counts as functional. In a few lines:
as §2

In experiment [9] the test system is HL-60. Put plainly: Cytotoxicity against human HL60 cells at 4.5 uM after 12 days. It counts as functional, cell-based.
Experiment [10] deals with HL-60. Briefly: Cytotoxicity against human HL60 cells assessed as decrease in population doubling at 1.8 uM after 12 days. The experiment is classed as functional, cell-based.
Experiment [11] deals with CA46. Put plainly: Cytotoxicity against human CA46 cells after 2 days by MTT assay. The experiment is classed as functional, cell-based. As to conditions: CA46, 48 h. In a few lines:
(§3)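 MTT viability: HL60 or CA46 cells seeded at 1.0 × 10³ per well and exposed to a ligand concentration series for 48 h at 37 °C, 5% CO₂. MTT added for 4 h, then DMSO; absorbance read at 570 nm. Each dose tested in triplicate; IC50 taken from mean OD versus concentration curves.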

The test system of experiment [12] is HL-60. Put plainly: Cytotoxicity against human HL60 cells at 4.5 uM after 8 days. The experiment is classed as functional, cell-based.
Experiment [13] deals with HL-60. Put plainly: Cytotoxicity against human HL60 cells after 2 days by MTT assay. The experiment is classed as functional, cell-based. As to conditions: HL-60, 48 h. An outline of the steps: as §3
In experiment [14] the test system is HL-60. Briefly: Induction of senescence in human HL60 cells assessed as beta galactosidase activity at 0.9 uM for 16 days. The experiment is classed as functional, cell-based. An outline of the steps:
(§4)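 SA-β-Gal staining: HL60 or CA46 cells treated continuously with 0.9 µM ligand or 0.1% DMSO for 16 days. Fixed in 2% formaldehyde/0.2% glutaraldehyde for 15 min, stained overnight at 37 °C with 1 mg/mL X-gal, then examined by light microscopy (×400). Repeated twice.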

The subject of experiment [15] is CA46. Briefly: Induction of senescence in human CA46 cells assessed as beta galactosidase activity at 0.9 uM for 16 days. It counts as functional, cell-based. In a few lines:
as §4

In experiment [16] the test system is CA46. Put plainly: Cytotoxicity against human CA46 cells assessed as decrease in population doubling at 0.9 uM after 12 days. It counts as functional, cell-based.
The subject of experiment [17] is Nucleic Acid. Put plainly: Binding affinity to HTG21 DNA assessed as induction of guanine-rich DNA to G-quadruplex structure formation. It counts as nucleic-acid assay. In a few lines: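 CD titration: HTG21 5 µM in 10 mM Tris-HCl pH 7.2, without or with 100 mM KCl. Annealed at 90 °C for 5 min, cooled slowly, held at 4 °C overnight. Ligand added at 0–5 mol equiv at 25 °C with at least 13 min equilibration per addition. Spectra recorded 230–450 nm in a 4 mm quartz cuvette.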

Activity calls are given as the source filed them. The rule behind the calls is not given here.

As to `CN(C)CCCNc1c2ccccc2nc2c1[nH]c1ccccc12`, the shift in melting temperature (ΔTm) turned out to be 10.4 °C in [1] and 5.7 °C in experiment [2].
For the compound `O=C(CCN1CCCCC1)Nc1ccc(/C=C2\CCn3c2nc2cc(NC(=O)CCN4CCCCC4)ccc2c3=O)cc1`, the IC50 in experiment [3] was 9.3 µM. Moreover, the Kb in [4] was 9.8 10^6 M-1. The figures for the thermal shift (ΔTm) in experiment [1] and in experiment [2] were 22 °C and 0 °C, respectively.
`O=C(CCN1CCCC1)Nc1ccc(/C=C2\CCn3c2nc2ccc(NC(=O)CCN4CCCC4)cc2c3=O)cc1` yielded an IC50 in [3] of 9 µM. Moreover, the Kb in experiment [4] was 7.2 10^6 M-1. Also, the shift in melting temperature (ΔTm) in experiment [1] amounted to 17.6 °C; in [2], 0.4 °C.
On to `O=C(CCN1CCCC1)Nc1ccc(/C=C2\CCn3c2nc2cc(NC(=O)CCN4CCCC4)ccc2c3=O)cc1`, for which the Activity came out at 2.3 kilobase in experiment [5] and 1.1 kilobase in experiment [8]. The outcome in [6], in experiment [7], in experiment [9], in experiment [10], in experiment [12] and in experiment [14] was Active. In addition, the outcome in experiment [15], in experiment [16] and in experiment [17] was Active. Besides, the IC50 in experiment [11] is 29 µM; in [3], 7.8 µM; in experiment [13] it was 33 µM. In [4], the Kb is 10.1 10^6 M-1. The thermal shift (ΔTm) in experiment [1] turned out to be 21.9 °C; in experiment [2], 0.1 °C.
Consider `O=C(CCN1CCCCC1)Nc1ccc(/C=C2\CCn3c2nc2ccc(NC(=O)CCN4CCCCC4)cc2c3=O)cc1`, for which, in experiment [3], it took 15.2 µM to reach half-maximal inhibition (IC50). Besides, the Kb in experiment [4] was 8.1 10^6 M-1. The values for the ΔTm in experiment [1] and in [2] were 17.6 °C and 0.1 °C, respectively.

(Values after ChEMBL document CHEMBL1138466, “Isaindigotone derivatives: a new class of highly selective ligands for telomeric G-quadruplex DNA” (J Med Chem, 2009).)
